CRFR2-BP ag: agonists of CRF-BP/CRF-R2 complex, primary screen, cell-based, HEK293, calcium dye fluorescence, uHTS; calcium dye fluorescence (FLIPR); percent of saturating CRF peptide response; AID 588473, 2011; hit rate 0.46% among 350,000; activation, % at 13.2 µM;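 active = activation of at least 50%, plus an integration ratio under a set limit after plate pattern correction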;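 also: plate controls were neutral control wells without compound for no effect and CRF at EC100 for full effect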
CRFR2-BP antag: antagonists of CRF-BP/CRF-R2 complex, primary screen, cell-based, HEK293, calcium dye fluorescence, uHTS; CRF-induced calcium fluorescence; inhibition, % at 11.8 µM; hit rate 0.59% among 350,000;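 active = inhibition of the ligand-induced calcium signal above about 50% at the single tested concentration, limit read from the data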
zfTRPN1 agonist: zebrafish TRPN1 channel agonists, primary screen, cell-based, HEK293, calcium fluorescence; transient receptor potential cation channel N1 (TRPN1/NompC), Danio rerio; HEK293 zebrafish TRPN1-YFP, Fluo-8 calcium fluorescence; 100% = response to 87 µM carbachol; activation, % at 3 µM; hit rate 0.18% among 220,000; AID 1424, 2008;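 active = activation above its plate's cutoff, the mean activation of test wells on that plate plus 3 SD, cut at about 19% in these data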;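 also: 0% = DMSO alone and 100% = 87 µM carbachol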
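Material – zebrafish TRPN1-YFP in HEK293 cells · Doses – 3 µM single point · Schedule – dye 1 h 37 °C plus 30 min RT · Signal – Fluo-8 calcium fluorescence, excitation 470-495 nm, emission 515-575 nm · Read-out – % activation versus carbachol response · Control set – carbachol high, DMSO low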
TRPML3 agonist: human TRPML3 channel agonists, primary screen, cell-based, HEK293 TRPML3-YFP, Fluo-8 calcium fluorescence, 3 µM; Mucolipin-3 (Homo sapiens), Q8TDD5; 100% = the carbachol control signal; activation, % at 3 µM; hit rate 0.29% among 220,000;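 active = activation above its plate's cutoff, the mean activation of the plate's test wells plus 3 SD, cut at about 12% in these data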;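 also: 0% = DMSO only wells and 100% = carbachol wells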
Target sequence (Q8TDD5 whole entry, looked up): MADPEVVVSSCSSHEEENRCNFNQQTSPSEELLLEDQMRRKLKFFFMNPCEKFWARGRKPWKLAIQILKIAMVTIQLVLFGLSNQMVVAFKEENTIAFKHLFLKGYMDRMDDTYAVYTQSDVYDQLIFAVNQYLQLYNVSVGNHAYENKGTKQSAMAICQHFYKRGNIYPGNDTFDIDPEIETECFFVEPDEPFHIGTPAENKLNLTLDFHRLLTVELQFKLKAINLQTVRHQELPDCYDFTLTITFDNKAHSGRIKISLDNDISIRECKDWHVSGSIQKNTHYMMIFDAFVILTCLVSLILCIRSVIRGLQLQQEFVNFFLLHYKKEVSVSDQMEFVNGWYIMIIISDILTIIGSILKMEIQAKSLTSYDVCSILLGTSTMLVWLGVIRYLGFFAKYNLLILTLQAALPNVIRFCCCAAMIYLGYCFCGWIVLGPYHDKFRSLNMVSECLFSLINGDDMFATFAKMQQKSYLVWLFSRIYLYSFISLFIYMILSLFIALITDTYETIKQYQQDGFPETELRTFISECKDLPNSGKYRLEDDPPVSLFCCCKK
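system = HEK293 cells stably carrying human TRPML3-YFP | doses = one concentration, 3 µM nominal, 0.3% DMSO | timing = dye loading 1 h 37 °C then 30 min ambient, 125 s read | detection = Fluo-8 calcium dye fluorescence, ex 470-495, em 515-575 nm | benchmarks = high control carbachol 87 µM, low control DMSO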
Numbers without * were called inactive; · = not tested or not shown; ! = a repeat was not active. An excerpt weighted towards active compounds, which were near 1.2% of everything screened.

SMILES	CRFR2-BP ag	CRFR2-BP antag	zfTRPN1 agonist	TRPML3 agonist
CCSc1nc(C)c(CC)c(C)c1C(N)=O	0	0	-1	0
CC(=O)c1ccc(OCC(O)Cn2nnc3ccccc32)cc1 (stereo not given)	2	4	0	1
CS(=O)(=O)N(CC(=O)Nc1ccccc1Sc1ccccc1)C1CCCCC1	10	-35	-1	0
O=C(Nc1nc(-c2cccc3ccccc23)cs1)c1ccc2c(c1)S(=O)(=O)c1ccccc1C2=O	0	11	2	1
O=C(CSc1ccccc1)Nc1cccnc1	-1	-6	1	0
O=C(Nc1ccccc1)c1sccc1Oc1ccc([N+](=O)[O-])cc1F	-1	64*	-2	0
Cc1ccc(S(=O)(=O)N(C)c2cc(S(=O)(=O)N3CCOCC3)c(C)cc2C)cc1	-1	2	·	·
COc1cc(CN2CCN(Cc3ccc([N+](=O)[O-])cc3)CC2)c([N+](=O)[O-])cc1OC	0	23	4	2
COc1ccc(-c2nn(-c3ccccc3C)cc2CNCc2cccnc2)cc1F	2	73*	1	1
Cc1cccc(N2C(=O)c3cccc4c(N)ccc(c34)C2=O)c1	268*	-219	·	·
CCOc1ccc(NC(=O)[C@@H](NC(=O)c2ccccc2)[C@@H](C)CC)cc1	0	63*	-1	0
CCOC(=O)C1=NN(c2ccccc2)C2=NC(C)=C(C(=O)OC)C(c3cccs3)N12 (stereo not given)	2	75*	0	0
COc1ccc(CN(CCC(c2ccccc2)c2ccc(OC(C)C)cc2)C(=O)CCl)cc1OC (stereo not given)	0	53*	0	0
CSc1c[n+]2c(n1C)CCC2	-4	-4	0	1
COCC(=O)Nc1ncc(S(=O)(=O)c2ccc([N+](=O)[O-])cc2)s1	-1	10	2	1
COC(=O)c1ccc(NC(=O)Nc2ccc(F)cc2)cc1	14	12	11	11
CCCn1c(SCC(=O)c2cc(C)n(-c3ccc4c(c3)OCO4)c2C)n[nH]c1=O	-3	46	4	1
COc1ccccc1Nc1ccc(S(=O)(=O)N2CCCCC2)cc1[N+](=O)[O-]	-2	51*	0	0
O=[N+]([O-])c1cc(S(=O)(=O)N2CCCCCC2)ccc1Cl	-3	22	-3	22*
Cc1ccc(S(=O)(=O)NNC(=S)Nc2cccc(F)c2)cc1	-1	93*	-1	0
CC1=CC2=NC(=O)/C(=C/c3coc4ccc(Cl)cc4c3=O)C(=N)N2O1	106*	-60	53*	16*
CC(=NNC(=O)c1ccncc1)c1ccc2ccccc2c1O	297*	-328	·	·
CC(=NNC(=O)c1ccncc1)c1ccccc1O	0	0	·	·
Cc1ccc(C2C(C#N)=C(N)SC(N)=C2C#N)c(C)c1	133*	-89	6	2
O=C(COC(=O)c1ccccc1C(=O)N1CCN(c2ccccc2)CC1)Nc1ccccc1	-1	-13	2	1
SMILES	CRFR2-BP ag	CRFR2-BP antag	zfTRPN1 agonist	TRPML3 agonist
COc1cccc(NC(=O)CN(C)C(=O)c2ccc(COc3ccccc3)cc2)c1	0	0	·	·
O=C(NC(N1CCOCC1)C(Cl)(Cl)Cl)c1ccc(F)cc1 (stereo not given)	1	11	-1	0
C=CCn1cnc2c(c1=O)c1nc3ccccc3nc1n2/N=C/c1cccc(OC)c1OC	0	54*	·	·
COc1cc(O)c2c(c1)COC2=O	-1	60*	1	1
CCSc1nnc(-c2sc3nnc(-c4ccccc4)c(-c4ccccc4)c3c2N)o1	116*	-38	5	1
CN(C(=O)Nc1cccc([N+](=O)[O-])c1)c1ccccc1	-2	17	·	·
C(=C\c1ccccc1)/CSc1nnc(-c2ccccc2)n1Cc1ccco1	-4	62*	-2	0
N#CC1=C(N)OC2=C(CC/C2=C\c2ccccc2)C1c1ccccc1 (stereo not given)	300*	-349	7	3
O=C(Nc1nc2c(F)cc(F)cc2s1)c1ccc([N+](=O)[O-])o1	18	80*	·	·
N/C(=N\OC(=O)c1ccc([N+](=O)[O-])cc1)c1ccc(Br)cc1	-1	5	·	·
OCCNc1c2ccccc2nc2c(F)c(F)c(F)c(F)c12	69*	-113	2	1
CCCCCCCCCCCCCCCC[n+]1cccc(C(=O)N(CC)CC)c1	104*!	12	3	0
CC(C)N1CCC(NC(=O)NC2CCCCC2)CC1	0	6	1	1
Cc1ccc(-n2nc3c(c2NC(=O)c2ccc(OC(C)C)cc2)CS(=O)C3)cc1 (stereo not given)	-1	68*	0	0
COc1ccc(Cl)cc1NC(=O)CC(=O)Nc1cc(Cl)ccc1OC	2	-1	·	·
COc1cccc(/C(C)=N/NS(=O)(=O)c2ccc(Cl)cc2)c1	1	54*	-1	0
Nc1ccc(C(=O)Nc2cccc3ncccc23)cc1	0	10	·	·
Cc1ccccc1C(=O)Nc1cccc(NC(=S)NC(=O)c2cccs2)c1	7	-32	2	0
N#C/C(=C\c1ccc(N2CCOCC2)o1)c1ccccc1	6	35	0	0
O=C(C/C=N\OCc1ccc([N+](=O)[O-])cc1)Nc1ccc(Br)cc1	-5	84*	0	0
CC1=CC(C)(C)N(C(=O)CSc2nnc(N)s2)c2ccccc21	53*	-26	-1	0
CC(C)CCN1C(=O)c2cccc3c(N)ccc(c23)C1=O	166*	-101	·	·

Compound activity from PubChem.
